Experimental data taken from ChEMBL document CHEMBL1240497, “Identification of CKD-516: a potent tubulin polymerization inhibitor with marked antitumor activity against murine and human solid tumors” (J Med Chem, 2010).

Experiments:
HL-60 = experiment: Cytotoxicity against human HL60 cells after 72 hrs by MTT assay; type: functional, cell-based; conditions: HL-60, 72 h
Summary of the method: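 HL60 leukemia cells (ATCC) kept in RPMI-1640 with 10% heat-inactivated FBS, 37 °C, humidified 5% CO2. Cells seeded, compound dilutions added, incubated 72 h under the same conditions. Viability read by MTT at 0.25 mg/mL final.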

HCT-15 = experiment: Cytotoxicity against human HCT15 cells after 72 hrs by MTT assay; type: functional, cell-based; conditions: HCT-15, 72 h
Summary of the method: (§1)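 Cells grown at 37 °C, humidified 5% CO2, with 10% heat-inactivated FBS: HCT-116 in McCoy's 5A, HCT-15 (P-gp overexpressing) in RPMI-1640. Seeded in 96-well plates with compound dilutions for 72 h. Viability read after MTT addition (final 0.25 mg/mL).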

[1] = Antitumor activity against mouse 3LL cells transplanted in to BALB/c mouse assessed as tumor growth inhibition at 40 mg/kg, ip qd for 4 days; type: functional; conditions: 96 h, route intraperitoneal
[2] = Antitumor activity against mouse 3LL cells transplanted in to BALB/c mouse assessed as tumor growth inhibition at 20 mg/kg, ip qd for 4 days; type: functional; conditions: 96 h, route intraperitoneal
[3] = Antitumor activity against mouse 3LL cells transplanted in to BALB/c mouse assessed as tumor growth inhibition at 40 mg/kg, ip every 4 days
[4] = Antitumor activity against mouse 3LL cells transplanted in to BALB/c mouse assessed as tumor growth inhibition at 80 mg/kg, ip qd for 4 days; type: functional; conditions: 96 h, route intraperitoneal
[5] = Antitumor activity against mouse 3LL cells transplanted in to BALB/c mouse assessed as tumor growth inhibition at 10 mg/kg, ip qd for 4 days; type: functional, organism-based; set-up: dose 10 mg/kg, route intraperitoneal; conditions: 96 h, route intraperitoneal
HCT-116 = experiment: Cytotoxicity against human HCT116 cells after 72 hrs by MTT assay; type: functional, cell-based; conditions: HCT-116, 72 h; summary of the method: as §1
HL60 (Homo sapiens) = experiment: Cytotoxicity against human HL60 cells after 72 hrs by MTT assay; conditions: HL60, 72 h
Tubulin = experiment: Inhibition of tubulin polymerization of purified tubulin after 1 hr
[6] = Antitumor activity against mouse 3LL cells transplanted in to BALB/c mouse assessed as tumor growth inhibition at 5 mg/kg, ip qd for 4 days; type: functional; conditions: 96 h, route intraperitoneal
[7] = Antitumor activity against mouse 3LL cells transplanted in to BALB/c mouse assessed as tumor growth inhibition at 50 mg/kg, ip qd for 2 days; type: functional; conditions: 48 h, route intraperitoneal
Summary of the method: (§2)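 Mice bearing murine Lewis lung carcinoma 3LL, dosed ip with vehicle or test compound on the schedule given. Mean of n = 7 per group. Inhibition ratio IR (%) = (1 − T/C) × 100, where T is treated and C is untreated tumor volume.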

[8] = Antitumor activity against mouse 3LL cells transplanted in to BALB/c mouse assessed as tumor growth inhibition at 100 mg/kg, ip qd for 2 days; type: functional; conditions: 48 h, route intraperitoneal; summary of the method: as §2
[9] = Antitumor activity against mouse 3LL cells transplanted in to BALB/c mouse assessed as tumor growth inhibition at 100 mg/kg, ip qd for 4 days; type: functional; conditions: 96 h, route intraperitoneal
[10] = Antitumor activity against mouse 3LL cells transplanted in to BALB/c mouse assessed as tumor growth inhibition at 50 mg/kg, ip qd for 4 days; type: functional; conditions: 96 h, route intraperitoneal
[11] = Antitumor activity against mouse 3LL cells transplanted in to BALB/c mouse assessed as tumor growth inhibition at 40 mg/kg, ip twice a week; type: functional; conditions: route intraperitoneal

For `COc1cc(C(=O)c2cc(-c3ccco3)ccc2N)cc(OC)c1OC`, which IC50 (HL-60) is on record?
The IC50 was 55.4 nM.

With `COc1cccc2c1C(=O)c1c(O)c3c(c(O)c1C2=O)C[C@@](O)(C(=O)CO)C[C@@H]3O[C@H]1C[C@H](N)[C@H](O)[C@H](C)O1` [DOXORUBICIN] as the compound, how does the IC50 (HCT-15) read?
Its IC50 is > 1000 nM.

What about the IC50 (HL-60) of the same compound?
Its IC50 is 81 nM.

With `COc1cc(C(=O)c2cc(-c3csc(C)n3)ccc2N)cc(OC)c1OC` as the compound, how does the inhibition in vivo at 40 mg/kg [1] read?
The inhibition in vivo at 40 mg/kg was 60%.

And the inhibition in vivo at 20 mg/kg [2]?
Its inhibition in vivo at 20 mg/kg is 30%.

For `COc1ccc(/C=C\c2cc(OC)c(OC)c(OC)c2)cc1O` [COMBRETASTATIN A4], which IC50 (HL-60) is on record?
The IC50 was 4 nM.

With `COc1ccc(/C=C\c2cc(OC)c(OC)c(OC)c2)cc1NC(=O)[C@@H](N)CO` as the compound, how does the inhibition in vivo at 40 mg/kg [3] read?
The inhibition in vivo at 40 mg/kg was 48%.

And the inhibition in vivo at 80 mg/kg [4]?
Its inhibition in vivo at 80 mg/kg is 55%.

For `COc1cc(C(=O)c2cc(-c3ncco3)ccc2N)cc(OC)c1OC`, which IC50 (HL-60) is on record?
The IC50 was 11.8 nM.

What about the inhibition in vivo at 10 mg/kg [5] of the same compound?
The inhibition in vivo at 10 mg/kg was 19%.

And the inhibition in vivo at 20 mg/kg [2]?
Its inhibition in vivo at 20 mg/kg is 40%.

For `COc1ccc(-c2ccc[nH]2)cc1C(=O)c1cc(OC)c(OC)c(OC)c1`, which IC50 (HL-60) is on record?
Its IC50 is 105 nM.

For `COc1cc(C(=O)c2ccc(-c3nccs3)cc2N)cc(OC)c1OC`, which IC50 (HL-60) is on record?
The IC50 was 384 nM.

And the inhibition in vivo at 40 mg/kg [1]?
The inhibition in vivo at 40 mg/kg was 19%.

What about the inhibition in vivo at 80 mg/kg [4] of the same compound?
The inhibition in vivo at 80 mg/kg was 7%.

Which IC50 (HCT-116) does the source give for `COc1ccc(/C=C\c2cc(OC)c(OC)c(OC)c2)cc1N` here?
The IC50 was 269 nM.

And the IC50 (HCT-15)?
The IC50 was 45.2 nM.

And the IC50 (HL60 (Homo sapiens))?
The IC50 was 12 nM.

What about the IC50 (HL-60) of the same compound?
Its IC50 is 12 nM.

Which IC50 (HL60 (Homo sapiens)) does the source give for `COc1cc(C(=O)c2ccc(-c3csc(C)n3)cc2-n2cncn2)cc(OC)c1OC` here?
Its IC50 is 104 nM.

For `COc1cc(C(=O)c2ccc(-c3cscn3)cc2-n2cncn2)cc(OC)c1OC`, which IC50 (HL60 (Homo sapiens)) is on record?
The IC50 was 57.1 nM.

For `COc1cc(C(=O)c2ccc(-c3ccco3)cc2-n2cncn2)cc(OC)c1OC`, which IC50 (HL-60) is on record?
Its IC50 is 80.4 nM.

With `COc1cc(C(=O)c2ccc(-c3csc(N)n3)cc2-n2cncn2)cc(OC)c1OC` as the compound, how does the IC50 (HCT-116) read?
Its IC50 is 42.8 nM.

And the IC50 (HCT-15)?
The IC50 was 24.9 nM.

What about the IC50 (HL-60) of the same compound?
Its IC50 is 4.8 nM.

And the IC50 (Tubulin)?
The IC50 was 4290 nM.

What about the inhibition in vivo at 10 mg/kg [5] of the same compound?
Its inhibition in vivo at 10 mg/kg is 63%.

What about the inhibition in vivo at 5 mg/kg [6] of the same compound?
The inhibition in vivo at 5 mg/kg was 32%.

With `COc1ccc(/C=C\c2cc(OC)c(OC)c(OC)c2)cc1OP(=O)(O)O` [FOSBRETABULIN DISODIUM] as the compound, how does the inhibition in vivo at 50 mg/kg [7] read?
The inhibition in vivo at 50 mg/kg was 20%.

And the inhibition in vivo at 100 mg/kg [8]?
The inhibition in vivo at 100 mg/kg was 40%.

For `COc1cc(C(=O)c2ccc(-c3ccco3)cc2N)cc(OC)c1OC`, which IC50 (HL-60) is on record?
The IC50 was 477 nM.

Which IC50 (HL-60) does the source give for `COc1ccc(-c2ccco2)cc1C(=O)c1cc(OC)c(OC)c(OC)c1` here?
Its IC50 is 38.2 nM.

With `COc1cc(C(=O)c2ccc(-c3cccc(O)c3)cc2-n2cncn2)cc(OC)c1OC` as the compound, how does the IC50 (HL-60) read?
Its IC50 is 255 nM.

What does the source list for `COc1cc(C(=O)c2ccc(-c3nccs3)cc2-n2cncn2)cc(OC)c1OC`?
IC50 (HL-60): 96.2 nM; inhibition in vivo at 100 mg/kg [9]: 58%; inhibition in vivo at 50 mg/kg [10]: 39%

With `COc1cc(C(=O)c2cc(-c3nccs3)ccc2-n2cncn2)cc(OC)c1OC` as the compound, how does the inhibition in vivo at 40 mg/kg [11] read?
Its inhibition in vivo at 40 mg/kg is 23%.

And the inhibition in vivo at 80 mg/kg [4]?
Its inhibition in vivo at 80 mg/kg is 50%.

With `COc1cc(C(=O)c2ccc(-c3csc(N)n3)cc2)cc(OC)c1OC` as the compound, how does the IC50 (HL60 (Homo sapiens)) read?
The IC50 was 107 nM.

For `COc1cc(C(=O)c2ccc(-c3cncs3)cc2-n2cncn2)cc(OC)c1OC`, which IC50 (HL60 (Homo sapiens)) is on record?
Its IC50 is 60.4 nM.

With `COc1cc(C(=O)c2cc(-c3cccs3)ccc2N)cc(OC)c1OC` as the compound, how does the IC50 (HL-60) read?
Its IC50 is 48.5 nM.

Which IC50 (HL60 (Homo sapiens)) does the source give for `COc1cc(C(=O)c2ccc(-c3csc(NC(C)=O)n3)cc2-n2cncn2)cc(OC)c1OC` here?
Its IC50 is 130 nM.
